Hits are enriched below; roughly 6.7% of the tested compounds scored in any of these assays.
T cruzi inh = inhibitors of intracellular T. cruzi growth, primary screen, luminescence, NIH3T3 host cells; 1.4% of 300,000 active; T. cruzi beta-gal in NIH3T3, 90 h; inhibition, % (test concentration not listed);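 active = mean inhibition across valid replicates above about 55%, limit read from the data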;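 note: signal also drops with host cell toxicity which is not excluded here; 0% = plate median of DMSO wells and 100% = zero luminescence signal; higher percent means less beta-gal luminescence so fewer parasites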
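compound dosing = single 50 nL compound addition per well in DMSO | material = NIH/3T3 host cells with β-galactosidase reporter T. cruzi | input = 5,000 host fibroblasts per well | timing = ≥90 h infection period, 3 h prior cell attachment | read-out basis = percent inhibition of parasite-derived β-gal signal | detection = GalScreen β-gal luminescence, detergent lysis, 60 min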
CHOP inhibitor = inhibitors of CHOP promoter induction, primary screen, cell-based, unfolded protein response, luciferase reporter. AID 2732, 2010. 3.8% of 220,000 active. inhibition, % at 10 µM. CHO-K1 CHOP-promoter luciferase, tunicamycin-induced, 15-18 h;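 active = compounds that reduced the stress-induced luciferase reporter signal by more than about 70% of percent inhibition, limit read from the data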;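 note: 0% = tunicamycin plus vehicle and 100% = wells without tunicamycin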
Beta apoptosis = inhibitors of cytokine-induced beta cell apoptosis, primary screen, luminescence; AID 435005, 2010; protection from apoptosis, % (test concentration not listed); 0.8% of 300,000 active; INS-1E cytokine-induced death, ATP luminescence, 48 h; percent of positive-control rescue, neutral wells zero;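 active = Every replicate reaches about 75%, or at least half do and their mean reaches it too, limit read from the data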;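 note: 0% = cytokine-treated negative control wells and 100% = positive control rescue; higher means more ATP so stronger rescue from cytokine killing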
PREPL inh = PREPL enzyme inhibitors, primary screen, biochemical, fluorescence polarization; AID 2751, 2010; Prolyl endopeptidase-like (Homo sapiens), Q4J6C6; 0.68% of 320,000 active; recombinant PREPL, fluorescence polarization activity-based probe; inhibition, % at 5.96 µM; in the data active = inhibition above about 43%;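 note: 0% = enzyme with DMSO and 100% = wells lacking enzyme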
Target sequence (Q4J6C6 whole entry, looked up): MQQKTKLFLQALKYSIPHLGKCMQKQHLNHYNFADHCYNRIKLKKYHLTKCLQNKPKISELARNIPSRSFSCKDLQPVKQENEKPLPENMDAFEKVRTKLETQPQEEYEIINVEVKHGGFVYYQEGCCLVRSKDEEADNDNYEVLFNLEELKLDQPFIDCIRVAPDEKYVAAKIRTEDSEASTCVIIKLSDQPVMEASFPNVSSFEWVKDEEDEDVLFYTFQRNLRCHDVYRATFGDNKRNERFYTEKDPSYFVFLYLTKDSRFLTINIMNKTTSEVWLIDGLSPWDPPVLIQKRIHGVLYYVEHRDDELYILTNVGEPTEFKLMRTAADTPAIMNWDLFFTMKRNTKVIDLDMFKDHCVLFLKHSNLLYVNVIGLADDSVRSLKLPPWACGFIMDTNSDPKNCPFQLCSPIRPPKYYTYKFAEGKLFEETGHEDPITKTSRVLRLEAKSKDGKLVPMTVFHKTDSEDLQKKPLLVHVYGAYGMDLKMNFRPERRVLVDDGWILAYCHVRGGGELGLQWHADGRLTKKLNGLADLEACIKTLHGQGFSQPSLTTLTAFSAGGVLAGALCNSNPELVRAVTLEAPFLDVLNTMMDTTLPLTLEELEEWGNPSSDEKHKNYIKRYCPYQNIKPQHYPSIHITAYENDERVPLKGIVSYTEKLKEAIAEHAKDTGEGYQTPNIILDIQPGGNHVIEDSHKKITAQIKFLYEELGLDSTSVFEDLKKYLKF
GRIN3A LBD mod = binders of NR3A ligand-binding domain, primary screen, biophysical, differential scanning fluorimetry, uHTS; Glutamate receptor ionotropic, NMDA 3A (GRIN3A) ligand-binding domain; NR3A LBD differential scanning fluorimetry, Tm shift; 0% = protein alone, 100% = glycine-bound protein; Tm shift relative to glycine control, % at 25 µM; 2.5% of 340,000 active; AID 1259313, 2017;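 active = melting temperature shift of at least 10% of the positive control shift, at one fixed dose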
CSC inhib = cancer stem cell viability inhibitors, primary screen, luminescence | cancer stem cell-like cells viability | inhibition, % at 7.5 µM | 1.1% of 300,000 active | AID 2717, 2010; in the data active = inhibition above about 75%; tested in HMLE shEcad cells
Active calls of the source: *; . = not tested or not shown.

SMILES | T cruzi inh | CHOP inhibitor | Beta apoptosis | PREPL inh | GRIN3A LBD mod | CSC inhib
Brc1ccc(N/N=C(/N=Nc2nn[nH]n2)c2ccccc2)cc1 | -28 | 71* | 96* | 25 | 4 | -10
CCS(=O)(=O)N1CCN(c2ccc([N+](=O)[O-])c(N3CCOCC3)c2)CC1 | -3 | 26 | -4 | 10 | 16* | -9
CC(C)N1C/C(=C/c2cccnc2)C(=O)/C(=C/c2cccnc2)C1 | . | 100* | . | . | -1 | .
COc1ccc(-c2cnnc(N/N=C/C(C)=C/c3ccccc3)n2)cc1 | -18 | 45 | -4 | 2 | . | -7
Cc1ccc(SCc2nc3ccccc3n2CC(=O)Nc2ccccc2)cc1 | 33 | 34 | -6 | 53* | 0 | .
C=CCc1cc(/C=N/NC(=O)CSc2nnc(CCCc3ccc(OC)cc3)o2)cc(OC)c1O | 5 | 78* | 1 | 12 | -2 | -5
Cc1ccc([N+](=O)[O-])cc1S(=O)(=O)NCCc1c(C)[nH]c2c(C)cccc12 | -4 | 7 | -2 | 7 | 33* | 14
O=C(Cc1ccccc1)NCCc1c[nH]c2ccccc12 | -8 | . | -2 | 1 | 0 | -4
COC(=O)c1c(C)oc(C)c(C(=O)OC)c1=O | -14 | -2 | -10 | 10 | 0 | -10
CCCCN(CC)c1nc(-c2ccncc2)nc2ccccc12 | 54 | 80* | -7 | 10 | -1 | 30
COc1ccccc1C(=O)Nc1cccc(-c2cn3ccsc3n2)c1 | . | -42 | . | . | . | .
O=C(Cn1cc[n+](CC(=O)c2ccccc2)c1)c1ccccc1 | -3 | -17 | -1 | -3 | 2 | -15
COc1ccc(N/C=C/C(=O)c2ccc(OC)c(OC)c2)cc1 | -8 | 26 | . | 0 | -4 | 11
Cc1[nH]n(-c2cccc3ccccc23)c(=O)c1C=Nc1ccc2[nH]c(=O)[nH]c2c1 | -7 | 1 | -4 | 27 | -2 | 11
CN(C)S(=O)(=O)c1cccc(CSCc2cccc(S(=O)(=O)N(C)C)c2)c1 | 2 | . | 108* | 10 | -1 | 9
Cn1c(=O)c([N+](=O)[O-])c(-n2cnc3ccccc32)c2ccccc21 | -8 | 74* | 8 | 3 | 3 | 7
O=C(CCCCCCCC(=O)c1ccccc1)c1ccccc1 | -8 | 26 | -1 | -8 | 24* | 2
Cc1ccnc(NC(=O)c2ccc(OCc3c(C)noc3C)cc2)c1 | . | . | . | . | -2 | .
CSc1c(CN2CCN(C)CC2)c2ccccc2n1C | 36 | . | 2 | 0 | 0 | -32
CNc1nc(SCc2ccccc2Cl)nc2c1CCCC2 | 14 | 66 | 5 | 15 | -9 | 79*
S=C(c1ccc(-c2cc(Cl)ccc2Cl)o1)N1CCOCC1 | 30 | 70* | 0 | 5 | 4 | 1
S=C(Nc1ccccc1)Nc1nc2ccccc2n1CCOc1ccc(Br)cc1 | 17 | 14 | 41 | -44 | -7 | 107*
O=C(COC(=O)COc1cccc(F)c1)NCCC1=CCCCC1 | -9 | 5 | -1 | -4 | 0 | 0
CN(CCc1ccccn1)C1CCCN(S(=O)(=O)c2ccc(F)c(Cl)c2)C1 (stereo unspecified) | 72* | . | -6 | 11 | -1 | 8
Cn1cc([N+](=O)[O-])c(C(=O)Nc2ccc(C(=O)N3CCCCC3)cc2)n1 | -32 | 8 | -5 | 5 | 1 | .
SMILES | T cruzi inh | CHOP inhibitor | Beta apoptosis | PREPL inh | GRIN3A LBD mod | CSC inhib
Cc1c(Cl)c([N+](=O)[O-])nn1CCCC(=O)N(Cc1ccccc1)Cc1ccccc1 | 64* | 73* | -3 | 6 | -8 | 0
O=S(=O)(c1ccc(Br)cc1)N1CCN(c2ccc3nnc(-c4ccccc4)n3n2)CC1 | 32 | 80* | -3 | 8 | 2 | 9
CCC(C)c1ccccc1N1CC(C(=O)NCCCn2nc(C)cc2C)CC1=O (stereo unspecified) | . | . | 0 | 1 | -2 | .
Nc1ccc(C(=O)N/N=C/c2cccc(Oc3ccccc3)c2)cc1 | 14 | . | -4 | . | 10* | 28
Cc1ccc(C(=O)C[n+]2cccc3ccccc32)cc1 | 59* | -9 | 1 | 7 | 0 | -6
CN(C(=O)CC1C(=O)NCCN1Cc1cccc(C(F)(F)F)c1)C1CCOCC1 (stereo unspecified) | -14 | . | -6 | 10 | 1 | -3
CC(=O)Nc1ccc(NC(=S)NC(=O)c2cc3ccccc3o2)cc1 | -12 | 58 | -2 | -19 | 16* | -12
CC(=O)c1ccc(NC(=O)c2ccc(NC(=O)CCS(=O)(=O)c3cccs3)cc2)cc1 | -18 | 3 | -8 | 10 | 21* | -10
COc1cc(CNCc2ccncc2)cc(Br)c1OCc1ccccc1F | 55* | 36 | 22 | -25 | -3 | 9
Cc1cccc(Nc2nc(-c3ccccc3)c(C(=O)Nc3cccnc3)s2)c1 | 29 | 40 | 7 | 6 | 0 | 63
O=C(Cc1cccc(NC(=O)C2CCCN(C(=O)CCc3ccccc3)C2)c1)Nc1ccc(C(=O)N2CCOCC2)cc1 (stereo unspecified) | . | . | . | . | -2 | .
CS(=O)(=O)c1ccc(Sc2nc3ccccc3[nH]2)c([N+](=O)[O-])c1 | 44 | 14 | -12 | 0 | 0 | 6
CN1CCC(N(C)C(=O)/C(C#N)=C\c2ccc(OC(F)F)cc2)CC1 | . | . | . | . | 6 | .
O=C1N/C(=N/Nc2ccccc2)S/C1=C\c1ccccc1 | -6 | 36 | -3 | 2 | 10* | 34
COc1ccc(Nc2nc(Nc3ccc(OC)cc3OC)nc(N3CCN(C)CC3)n2)c(OC)c1 | 23 | 28 | -7 | 20 | -2 | 3
O=C(NCCCN1CCOCC1)c1ccc(-n2nc(C(F)(F)F)cc2-c2cccs2)cc1 | 1 | 76* | 6 | 6 | -1 | 7
NS(=O)(=O)c1ccc(CNC(=O)CCSCCC(=O)NCc2ccc(S(N)(=O)=O)cc2)cc1 | -31 | -6 | 4 | 8 | -3 | 2
O=C(c1ccccc1)N1CCCCC(S(=O)(=O)c2ccc3ccccc3c2)C1=O (stereo unspecified) | -13 | 31 | -5 | 8 | 0 | -14
CC[C@]12c3[nH]c4ccc(Cl)cc4c3CCN1C(=O)[C@@H](CC(=O)NCCCn1ccnc1)C[C@@H]2C(=O)N1CCN(C(=O)c2ccco2)CC1 | . | . | . | . | -1 | .

Screening results as filed in PubChem BioAssay.
